# CSN inh: blocks human CSN-mediated cullin deneddylation | Q92905 | Purified CSN, SCF-Nedd8-OG deneddylation, fluorescence polarization | inhibition, % at 12.5 µM | 360,000 compounds, 0.38% hits;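 active means pattern-corrected inhibition above about 35%, with an unprinted fluorescence ratio check between 0.5 and 1.5, limit read from the data, passing the limit was not always enough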;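 further: 0% = enzyme with substrate and 100% = substrate without enzyme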
#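 Material: purified human Csn5 enzyme expressed in HEK293T cells / Medium: Tris buffer pH 7.5, NaCl, DTT, Tween-20, trehalose, ovalbumin / Compound dosing: 12.5 µM single point / Schedule: 90 min incubation of compound, enzyme and substrate at room temperature / Signal: fluorescence polarization of the substrate / Control set: no-enzyme wells high, enzyme-with-substrate wells low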
# Rpn11 block: blocks the human proteasome subunit Rpn11 | O00487 | human 26S proteasome, Ub4-pepOG fluorescence polarization; 20S core pre-blocked with epoxomicin | inhibition, % at 20 µM | 360,000 compounds, 0.59% hits | AID 588493;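 active means inhibition at 20 µM, scaled to each plate's controls, above about 33%, limit read from the data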
# Target sequence (O00487 whole entry, looked up): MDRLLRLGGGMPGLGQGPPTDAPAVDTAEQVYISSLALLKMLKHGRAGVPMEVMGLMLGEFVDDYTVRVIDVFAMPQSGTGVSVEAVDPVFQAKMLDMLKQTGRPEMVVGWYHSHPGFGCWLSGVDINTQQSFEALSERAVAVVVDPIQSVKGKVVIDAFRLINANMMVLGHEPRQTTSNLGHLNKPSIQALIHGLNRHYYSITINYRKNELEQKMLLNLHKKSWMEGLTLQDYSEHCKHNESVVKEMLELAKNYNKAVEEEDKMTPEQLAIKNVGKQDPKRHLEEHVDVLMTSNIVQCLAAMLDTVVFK
# SENP1 FRET inh: inhibitors of human SENP1 SUMO protease catalytic domain; 360,000 compounds, 0.21% hits; Q9P0U3; recombinant SENP1 catalytic domain, CyPet-SUMO1-YPet FRET cleavage; inhibition, % at 10 µM;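 active means inhibition at least 30% at 10 µM, raw YFP signal under a set limit, fluorescence ratio 0.5 to 1.5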;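 further: 0% = enzyme with DMSO and 100% = no enzyme wells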
# Target sequence (Q9P0U3 419-644 limits assumed): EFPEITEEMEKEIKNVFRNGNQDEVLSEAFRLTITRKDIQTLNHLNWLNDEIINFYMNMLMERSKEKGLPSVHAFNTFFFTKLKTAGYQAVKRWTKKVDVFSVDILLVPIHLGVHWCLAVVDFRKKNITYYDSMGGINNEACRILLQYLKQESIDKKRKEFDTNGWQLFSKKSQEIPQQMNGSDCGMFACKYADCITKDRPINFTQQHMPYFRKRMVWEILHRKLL
#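 system = hSENP1 catalytic domain, recombinant | reagent = SFCypet-SUMO1-SFYpet substrate at 25 nM | doses = one dose per compound, 10 µM, 0.5% DMSO | incubation = enzyme reaction for 50 min at room temperature, dark | measured by = FRET, CFP and YFP emission | controls = no-enzyme low, enzyme-DMSO high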
# ATG4B inhibitor: blocks human ATG4B protease cleavage of LC3 substrate; AID 504462; ATG4B cleavage of LC3-PLA2, NBD-HPC fluorescence, 1 h; Q9Y4P1; inhibition, % at 8.33 µM; 340,000 compounds, 0.51% hits; in the data active means inhibition above about 40%
# HNF4A DNA FP: change in binding of human HNF4 alpha to DNA. HNF4a-FITC DNA binding, fluorescence polarization, 1 h. 360,000 compounds, 0.3% hits. activity change, % at 10 µM; in the data active means activity change above about 30%, passing the limit was not always enough
# TPT1 inh: inhibitors of Candida albicans tRNA 2'-phosphotransferase TPT1 | recombinant caTPT1, FP RNA substrate dephosphorylation | inhibition, % at 5 µM | 300,000 compounds, 0.81% hits;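 active means inhibition above the mean of all tested compounds plus 3 SD, set per screening campaign, cut at about 24% in these data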;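 further: plate controls were DMSO alone for no effect and ferristatin control at 100 nM for full effect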
# * = called active by the depositor; nt = no result shown; + = active, no number. This is a sample that favours compounds with a hit; in the whole collection about 2% have one here.
SMILES,CSN inh,Rpn11 block,SENP1 FRET inh,ATG4B inhibitor,HNF4A DNA FP,TPT1 inh
COc1cccc(OC)c1C(=O)N1CCOCC1,1,-1,2,10,34*,0
CSc1ccc(/C=C(\C#N)C(=O)NC2CCCCC2)cc1,-1,1,-23,3,0,-3
O=C(Nc1ccc(N2CCOCC2)cc1N1CCOCC1)c1ccc([N+](=O)[O-])cc1,74*,3,0,-6,3,2
CCOc1ccc(OCC)c(S(=O)(=O)n2ccnc2C)c1,1,4,2,4,48*,-5
COc1cc2c(C#CCCCO)c(-c3ccc(C#N)cc3)oc(=O)c2cc1OC,7,-2,-32,-15,-5,nt
O=C(c1ccco1)N1CCN(CCCCN2C(=O)c3ccccc3C2=O)CC1,1,2,1,-7,5,3
CCCSC1=N/C(=C\c2ccc([N+](=O)[O-])o2)C(=O)S1,39,53*,-1,15,-24,nt
CCN(CC)c1ccc(N=Cc2ccccc2[N+](=O)[O-])cc1,-2,-4,12,55*,-4,5
Cc1ncc(C(O)c2ccc(N(C)C)cc2)n1Cc1ccccc1 (stereo not given),0,-1,2,nt,1,nt
CC(C)CC(N)c1csc(NC(=O)Nc2ccccc2C(C)C)n1 (stereo not given),1,-11,-1,nt,8,nt
Cc1cccc(C)c1NC(=O)C1(C)CN(S(C)(=O)=O)CC(=O)N1Cc1cccs1 (stereo not given),-6,nt,-2,nt,0,nt
COC(=O)c1c(NC(=O)CC2Nc3cc(C)c(C)cc3NC2=O)sc(C)c1C (stereo not given),-2,50*,-25,5,17,12
COC(=O)c1ccc(Nc2cc(C)nc(-c3ccccc3O)n2)cc1,2,-2,-1,0,37*,-4
CCOC(=O)/C(=C/c1ccc(OC(=O)c2ccncc2)cc1)C(C)=O,36*,-1,1,-9,-2,2
CCCC(C(=O)Nc1ccc(S(=O)(=O)Nc2ncccn2)cc1)c1ccccc1 (stereo not given),0,2,-6,-1,34*,-3
CCOC(=O)c1sc2nc(-c3ccccc3)ccc2c1N,-4,0,-24,-6,3,5
COc1ccc(-c2n[nH]c(=S)n2-c2ccc(C)cc2C)cc1,1,-7,-2,3,36*,-2
Cn1cc(C(=O)c2ccccc2C(=O)O)cc1C(=O)C(Cl)(Cl)Cl,43*,0,1,-2,1,0
NC(=O)CC(NC(=O)Cc1ccc(Br)cc1)c1ccc(NC2CCN(Cc3ccccc3)CC2)c([N+](=O)[O-])c1 (stereo not given),53*,8,1,-14,-4,1
Cc1cccc(C(=O)N2CCN(c3ccc(C(F)(F)F)cn3)CC2)c1C,0,0,3,-6,5,1
O=c1cc(O)c(-c2ccc(Cl)cc2)c(Cl)[nH]1,-1,3,-1,-3,-2,-2
COC(=O)c1sccc1-n1cccc1C(=O)C(=O)N1CCOCC1,-8,-10,0,5,40*,1
CCCc1nc2c3ccccc3ccn2c1Cc1ccc(OC)cc1C,26,nt,-38,nt,43*,nt
CCOc1ccc(N2C(=O)CSC2=S)cc1,0,-5,-2,6,2,2
CCc1nc2ccccc2c(C(=O)OCC(=O)N(CCOC)c2c(N)n(Cc3ccccc3)c(=O)[nH]c2=O)c1C,+,4,-2,-9,-1,nt
SMILES,CSN inh,Rpn11 block,SENP1 FRET inh,ATG4B inhibitor,HNF4A DNA FP,TPT1 inh
CC(=O)NC1CC2CCCC(C1)N2C(=O)Nc1ccc(Cl)c(C(F)(F)F)c1 (stereo not given),4,7,1,1,30*,-3
O=C(CCCN1C(=O)/C(=C/c2cccs2)SC1=S)NNC(=O)c1ccccc1O,-13,11,3,35,8,2
COc1cc(/C=C2/SC(=S)N(Cc3ccccc3)C2=O)ccc1OCC(=O)O,11,30,-55,28,8,10
COc1cccc(-c2nn(-c3ccccc3)cc2CNC(C)Cn2cncn2)c1 (stereo not given),38*,-4,-1,0,1,-4
CCCCCCCCCCCCCCCC[n+]1ccc(/C=N/O)cc1,5,66*,0,37,40*,1
C[C@H](CO)NC(=O)c1nc[nH]c1C(=O)N[C@H](C)c1ccccc1,1,-5,0,nt,-3,nt
C[C@@H]1COc2cc(N3CCN(Cc4ccccc4F)CC3)ccc2S(=O)(=O)N1,-5,nt,-2,nt,-4,nt
Cc1ccc(CN2C(=O)N/C(=C\c3ccc(N4CCOCC4)cc3)C2=O)cc1,3,9,-46,-12,7,1
O=C(N/N=C/c1coc2ccccc2c1=O)c1ccccc1,6,10,0,28,2,-1
O=c1c2ccccc2nc(/C=C/c2ccc([N+](=O)[O-])o2)n1CCCO,24,nt,6,-9,74*,21
[O-]/C(=C(\C(=S)Nc1ccccc1F)[n+]1ccccc1)c1ccc(OC(F)F)cc1,6,-2,-4,-4,75*,4
CCOC(=O)C(Cc1ccccc1)NC(=O)Cn1nnc(-c2ccccc2)n1 (stereo not given),-4,5,1,25,39*,1
COc1ccc(NC(=O)c2ccc(S(=O)(=O)N(C)C)cc2)cc1,-16,2,2,-3,-2,0
CNS(=O)(=O)c1cccc(C(=O)OCC(=O)c2ccc3[nH]c(=O)[nH]c3c2)c1,54*,-1,4,-11,5,nt
O=C(COC(=O)c1cccc(S(=O)(=O)N2CCCCC2)c1)NCc1cccc(Cl)c1,7,1,0,nt,1,nt
Cc1c(CC(=O)O)c(=O)oc2c(C)c(OCc3ccc(F)cc3Cl)ccc12,53*,-8,0,1,0,-1
O=[N+]([O-])c1ccc(Sc2cccc[n+]2[O-])c2nonc12,-1,-2,41*,-7,-2,nt
Nc1[nH]c(C(=O)c2ccccc2)c(-c2ccccc2C(F)(F)F)c1C(=O)NCCc1cccs1,-1,nt,-10,nt,0,nt
COC(=O)N/N=C(\CCC(=O)O)c1cccs1,90*,1,0,4,4,0
CON(C)C(=O)/C=C/c1ccc([B-](F)(F)F)cc1,9,1,0,3,-1,nt
Nc1ccc(N)c(C(=O)O)c1,17,-28,38*,-8,-54,-8
Nc1nc(CN2CCC(Cc3ccccc3)CC2)nc(Nc2ccccc2)n1,0,7,-9,3,54*,1
Cc1ccc2nc(/C(C#N)=C\c3cc(O)ccc3[N+](=O)[O-])[nH]c2c1,-10,6,-25,-3,-6,10
COc1ccc(CNC(=O)C(=O)NC2CC(C)(C)NC(C)(C)C2)cc1,4,-10,2,-7,138*,-2
